{"data": "Measurements collected from several papers", "target": "Leukocyte tyrosine kinase receptor (LTK, Homo sapiens, UniProt P29376)", "note": "Compare with care: the assays were run in different laboratories."}
{"SMILES": "Cn1cc(-c2cccc(N3CCc4c(sc5c4CC(C)(C)C5)C3=O)c2CO)cc(Nc2ccncn2)c1=O", "test": "enzyme activity, inhibitor", "setting": "1 µM", "quantity": "inhibition", "result": "4%"}
{"SMILES": "Cn1cncc1[C@](O)(COc1ccc(C#N)cc1-c1ccc(OC(F)(F)F)cc1)c1ccc(C#N)cc1", "test": "cell-free assay, competition with immobilised ligand", "setting": "1 µM", "quantity": "remaining binding", "result": "91%"}
{"SMILES": "CC(C)(C)c1nc2c(s1)c1nc(N)ncc1c1ccc(NS(=O)(=O)c3c(F)cccc3F)c(F)c12", "test": "enzyme activity, inhibitor, radiometric", "setting": "1 µM", "quantity": "remaining activity", "result": "90%"}
{"SMILES": "Cc1nn(C)cc1-c1nc2c(N3CCN(Cc4ccc(Cl)cc4)CC3)c(Cl)cnc2[nH]1", "test": "binding, competition with immobilised ligand", "setting": "1 µM", "quantity": "remaining binding", "result": "100%"}
{"SMILES": "Nc1ncc(-c2nc(N3CCOCC3)nc(N3CCOCC3)n2)c(C(F)F)n1", "test": "cell-free assay, competition with immobilised ligand", "setting": "10 µM", "quantity": "remaining binding", "result": "26%"}
{"SMILES": "CC(C)(C)c1nc(-c2cccc(NS(=O)(=O)c3c(F)cccc3F)c2F)c(-c2ccnc(N)n2)s1", "test": "enzyme activity, inhibitor, radiometric", "setting": "1 µM", "quantity": "remaining activity", "result": "93%"}
{"SMILES": "Nc1nccc(-c2c(-c3ccc(F)cc3)ncn2C2CCNCC2)n1", "test": "enzyme activity, inhibitor, radiometric", "setting": "0.5 µM", "quantity": "remaining activity", "result": "97.3%"}
{"SMILES": "COc1ncccc1-c1cnn2ccc(N3CCN(C(=O)OC(C)C)CC3)nc12", "test": "binding, competition with immobilised ligand", "setting": "1 µM", "quantity": "remaining binding", "result": "68%"}
{"SMILES": "Cn1cc(-c2cc(F)cc(N3CCn4c(cc5c4CCCC5)C3=O)c2CO)cc(Nc2ccc(N3CCN(C4COC4)CC3)cn2)c1=O", "test": "enzyme activity, inhibitor", "setting": "0.1 µM", "quantity": "inhibition", "result": "11%"}
{"SMILES": "COc1ccc(OC)c2c(=S)c3ccccc3[nH]c12", "test": "enzyme activity, inhibitor, radiometric", "setting": "0.5 µM", "quantity": "remaining activity", "result": "84.5%"}
